Laboratory results reported in ChEMBL document CHEMBL3632518, “Synthesis and anti-HCV determinant motif identification in pyranone carboxamide scaffold” (Bioorg Med Chem Lett, 2015).

Key:
[1] = Cytotoxicity against human HuH7 cells after 3 days by tetrazolium dye method; type: cell-based, Huh-7
Procedure, shortened: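 LucNeo#2 replicon-bearing Huh-7 cells, 5×10^3 cells/well, grown without G418 with various compound concentrations at 37°C for 3 days. Viable cell number measured by water-soluble tetrazolium dye (Tetracolor One) method. CC50 taken as concentration reducing viable cell number by 50%.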

Hepatitis C virus = assay: Antiviral activity against HCV genotype 1b infected in human HuH7 cells after 3 days by luciferase reporter gene assay; type: functional, organism-based, Hepacivirus hominis; conditions: Huh-7, 72 h
Procedure, shortened: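 Huh-7 cells carrying self-replicating subgenomic genotype 1b HCV replicon with luciferase reporter (LucNeo#2), kept in DMEM high glucose plus 10% heat-inactivated FBS and 1 mg/ml G418. Seeded at 5×10^3 cells/well without G418 with various compound concentrations (DMSO stocks, 20 mM or higher); 37°C, 3 days. Cells PBS-washed, lysed, luciferase read by luminometer. EC50 from inhibition of luciferase activity.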

Structure (SMILES) | EC50 (Hepatitis C virus) | CC50 at 72 h [1]
O=C(Nc1ccc(Br)cc1)c1c(NCCO)cc(-c2cccc(Br)c2)oc1=O | 13 µM | > 20 µM
CCOc1ccccc1NC(=O)c1c(NCCO)cc(-c2cccs2)oc1=O | 5.1 µM | 10 µM
Cc1ccccc1NC(=O)c1c(NO)cc(-c2cccs2)oc1=O | 0.59 µM | > 20 µM
COc1ccccc1NC(=O)c1c(NCCO)cc(-c2ccc(Br)cc2)oc1=O | > 20 µM | > 20 µM
O=C(Nc1ccccc1O)c1c(NCCO)cc(-c2ccccc2)oc1=O | > 20 µM | > 20 µM
O=C(NCCO)c1c(N2CCCCC2)cc(-c2ccc(F)cc2)oc1=O | > 100 µM | > 100 µM
O=C(Nc1ccccc1)c1c(NCCO)cc(-c2cccc(Br)c2)oc1=O | > 20 µM | > 20 µM
O=C(Nc1ccc(F)cc1)c1c(NCCO)cc(-c2cccc(Br)c2)oc1=O | 5.5 µM | > 20 µM
O=C(NCCBr)c1c(NCCO)cc(-c2cccs2)oc1=O | 15 µM | > 20 µM
Cc1cccc(NC(=O)c2c(NO)cc(-c3cccs3)oc2=O)c1 | 0.47 µM | > 20 µM
CCOc1ccccc1NC(=O)c1c(NCCO)cc(-c2ccccc2)oc1=O | > 20 µM | > 20 µM
COc1ccc(NC(=O)c2c(NCCO)cc(-c3ccc(Br)cc3)oc2=O)cc1 | 14 µM | > 20 µM
O=C(Nc1cccc(C(F)(F)F)c1)c1c(NO)cc(-c2cccs2)oc1=O | 1.8 µM | 11 µM
CCOc1ccccc1NC(=O)c1c(NCCO)cc(-c2cccc(Br)c2)oc1=O | > 20 µM | > 20 µM
CCC[C@H](NC(=O)[C@@H]1[C@H]2CCC[C@H]2CN1C(=O)[C@@H](NC(=O)[C@@H](NC(=O)c1cnccn1)C1CCCCC1)C(C)(C)C)C(=O)C(=O)NC1CC1 [TELAPREVIR] | 0.36 µM | > 20 µM
COc1cccc(NC(=O)c2c(NCCO)cc(-c3cccs3)oc2=O)c1 | > 20 µM | > 20 µM
O=C(Nc1ccc(Br)cc1)c1c(NCCO)cc(-c2ccc(Br)cc2)oc1=O | 14.4 µM | > 20 µM
COc1cccc(NC(=O)c2c(NCCO)cc(-c3ccc(Br)cc3)oc2=O)c1 | > 20 µM | > 20 µM
CCOc1ccccc1NC(=O)c1c(NCCO)cc(-c2ccc(Br)cc2)oc1=O | > 20 µM | > 20 µM
COc1ccccc1NC(=O)c1c(NCCO)cc(-c2cccc(Br)c2)oc1=O | 6 µM | > 20 µM
COc1ccccc1NC(=O)c1c(NCCO)cc(-c2cccs2)oc1=O | > 20 µM | > 20 µM

The next lines start with results.

EC50 (Hepatitis C virus) | Structure (SMILES) | CC50 at 72 h [1]
0.63 µM | COc1cccc(NC(=O)c2c(NO)cc(-c3ccccc3)oc2=O)c1 | > 20 µM
6 µM | O=C(Nc1ccc(Br)cc1)c1c(NO)cc(-c2cccs2)oc1=O | > 20 µM
3.8 µM | O=C(Nc1ccc(Cl)cc1)c1c(NO)cc(-c2cccs2)oc1=O | > 20 µM
> 100 µM | CONc1cc(-c2ccc(C)cc2)oc(=O)c1C(=O)NCCCO | > 100 µM
1.1 µM | CCOc1ccccc1NC(=O)c1c(NO)cc(-c2ccccc2)oc1=O | > 20 µM
3.2 µM | O=C(NC1CCCCC1)c1c(NO)cc(-c2ccc(F)cc2)oc1=O | 11.4 µM
7.1 µM | O=C(Nc1ccc(Cl)cc1)c1c(NCCO)cc(-c2cccc(Br)c2)oc1=O | 17 µM
1.2 µM | O=C(Nc1cccc(C(F)(F)F)c1)c1c(NO)cc(-c2ccccc2)oc1=O | 19 µM
0.48 µM | Nc1ccccc1NC(=O)c1c(NO)cc(-c2ccccc2)oc1=O | > 20 µM
10 µM | O=C(Nc1ccc(Cl)cc1)c1c(NCCO)cc(-c2ccc(Br)cc2)oc1=O | > 20 µM
1.3 µM | O=C(Nc1ccccc1)c1c(NO)cc(-c2cccs2)oc1=O | > 20 µM
5 µM | Cc1ccc(-c2cc(NO)c(C(=O)NC3CCCCC3)c(=O)o2)cc1 | 10.1 µM
4.1 µM | COc1ccc(-c2cc(NO)c(C(=O)NC3CCCCC3)c(=O)o2)cc1 | 13.9 µM
1.7 µM | O=C(Nc1ccccc1O)c1c(NO)cc(-c2ccccc2)oc1=O | 14 µM
0.39 µM | Cc1ccc(NC(=O)c2c(NO)cc(-c3cccs3)oc2=O)cc1 | > 20 µM
2.9 µM | O=C(NC1CC1)c1c(NO)cc(-c2ccc(Cl)cc2)oc1=O | 12.8 µM
2.2 µM | O=C(NC1CCCCC1)c1c(NO)cc(-c2ccc(Cl)cc2)oc1=O | 8.8 µM
2.3 µM | O=C(NC1CCCCC1)c1c(NO)cc(-c2ccccc2)oc1=O | 10.5 µM
0.2 µM | COc1ccc(NC(=O)c2c(NO)cc(-c3cccs3)oc2=O)cc1 | > 20 µM
3.3 µM | O=C(NC1CC1)c1c(NO)cc(-c2ccc(F)cc2)oc1=O | > 20 µM
0.65 µM | O=C(Nc1ccc(F)cc1)c1c(NO)cc(-c2cccs2)oc1=O | > 20 µM
0.35 µM | COc1ccccc1NC(=O)c1c(NO)cc(-c2ccccc2)oc1=O | > 20 µM
0.25 µM | Nc1ccccc1NC(=O)c1c(NO)cc(-c2cccs2)oc1=O | > 20 µM
3.5 µM | O=C(Nc1cc([N+](=O)[O-])ccc1O)c1c(NO)cc(-c2ccccc2)oc1=O | > 20 µM
